Measurements as given in ChEMBL document CHEMBL1124270, “Quinolone antibacterial agents. Synthesis and structure-activity relationships of 8-substituted quinoline-3-carboxylic acids and 1,8-naphthyridine-3-carboxylic acids” (1988).
Converted amounts (≈) assume the structure as drawn.

Legend:
Type in all cases: functional
Escherichia coli [1] = test: Minimum inhibitory concentration against Escherichia coli H560 in vitro.
Escherichia coli [2] = test: Minimum inhibitory concentration against Escherichia coli vogel in vitro.
Providencia rettgeri = test: Minimum inhibitory concentration against Providencia rettgeri H1771 in vitro.
Klebsiella pneumoniae = test: Minimum inhibitory concentration against Klebsiella pneumoniae MGH-2 in vitro.
Pseudomonas aeruginosa = test: Minimum inhibitory concentration against Pseudomonas aeruginosa UI-18 in vitro.
Streptococcus pyogenes = test: Minimum inhibitory concentration against Streptococcus pyogenes C203 in vitro.
Staphylococcus aureus [3] = test: Minimum inhibitory concentration against Staphylococcus aureus UC-76 in vitro.
Mus musculus [4] = test: In vivo potency against Escherichia coli vogel using mouse protection assay when given perorally; settings: po, read-out: PD50
Streptococcus pneumoniae = test: Minimum inhibitory concentration against Streptococcus pneumoniae SV-1 in vitro.
Enterococcus faecalis = test: Minimum inhibitory concentration against Streptococcus faecalis MGH-2 in vitro.
Mus musculus [5] = test: In vivo potency against Escherichia coli vogel using mouse protection assay when given subcutaneously; settings: sc, read-out: PD50
Enterobacter cloacae = test: Minimum inhibitory concentration against Enterobacter cloacae HA 2646 in vitro.
Staphylococcus aureus [6] = test: Minimum inhibitory concentration against Staphylococcus aureus H228 in vitro.
Escherichia coli [7] = test: Minimum concentration needed to produce linear DNA at an intensity relative to oxolinic at 10 ug/mL in Escherichia coli H560 in vitro.
Summary of the method: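 DNA gyrase cleavage test, run as previously described: end point is the lowest drug level (µg/mL) that yields linear DNA at a band intensity matching oxolinic acid at 10 µg/mL. Values come from duplicate or triplicate experiments and are stated as accurate to ±50%.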

Staphylococcus aureus [8] = test: In vivo potency against Staphylococcus aureus using mouse protection assay following s.c. administration.; settings: sc, read-out: PD50
Staphylococcus aureus [9] = test: In vivo potency against Staphylococcus aureus using mouse protection assay following p.o. administration.; settings: po, read-out: PD50

| Structure (SMILES) | MIC (Escherichia coli [1]) [µg/mL] | MIC (Escherichia coli [2]) [µg/mL] | MIC (Providencia rettgeri) [µg/mL] | MIC (Klebsiella pneumoniae) [µg/mL] | MIC (Pseudomonas aeruginosa) [µg/mL] | MIC (Streptococcus pyogenes) [µg/mL] | MIC (Staphylococcus aureus [3]) [µg/mL] | ED50 (Mus musculus [4]) [mg/kg] | MIC (Streptococcus pneumoniae) [µg/mL] | MIC (Enterococcus faecalis) [µg/mL] | ED50 (Mus musculus [5]) [mg/kg] | MIC (Enterobacter cloacae) [µg/mL] | MIC (Staphylococcus aureus [6]) [µg/mL] | DNA cleavage conc (gyrase) (Escherichia coli [7]) [µg/mL] | ED50 (Staphylococcus aureus [8]) [mg/kg] | ED50 (Staphylococcus aureus [9]) [mg/kg] |
| --- | --- | --- | --- | --- | --- | --- | --- | --- | --- | --- | --- | --- | --- | --- | --- | --- |
| Cl.O=C(O)c1cn(C2CC2)c2c([N+](=O)[O-])c(N3CCNCC3)c(F)cc2c1=O | 0.4 | 0.2 | 3.1 | 0.8 | 1.6 | 12.5 | 0.4 | 10 | 12.5 | 6.3 | 3 | 0.2 | 1.6 |  |  |  |
| Cl.Nc1c(N2CCC(N)C2)c(F)cc2c(=O)c(C(=O)O)cn(C3CC3)c12 (configuration not stated) | 0.1 | 0.4 | 0.8 | 0.4 | 1.6 | 3.1 | 0.4 | 50 | 3.1 | 3.1 | 6 | 0.2 | 3.1 | 18 |  |  |
| CCNCC1CCN(c2cc3c(cc2F)c(=O)c(C(=O)O)cn3C2CC2)C1.Cl (configuration not stated) | 0.05 | 0.2 | 0.8 | 0.2 | 1.6 | 0.05 | 0.013 | 35 | 0.2 | 0.2 |  | 0.4 | 0.4 | 1 |  |  |
| CC1COc2c(N3CCC(N)C3)c(F)cc3c(=O)c(C(=O)O)cn1c23.Cl (configuration not stated) | 0.2 | 0.4 | 0.8 | 0.4 | 0.4 | 0.2 | 0.1 | 25 | 0.8 | 1.6 | 2 | 0.4 | 1.6 | 0.75 |  |  |
| CCNCC1CCN(c2c(F)cc3c(=O)c(C(=O)O)cn(C4CC4)c3c2N)C1.Cl.Cl (configuration not stated) | 0.8 | 0.4 | 1.6 | 0.8 | 3.1 | 0.2 | 0.05 |  | 0.4 | 0.2 |  | 0.4 | 0.8 | 2.5 |  |  |
| CNCC1CCN(c2c(F)cc3c(=O)c(C(=O)O)cn(C4CC4)c3c2N)C1.Cl (configuration not stated) | 1.6 | 0.8 | 6.3 | 3.1 | 6.3 | 0.4 | 0.2 |  | 1.6 | 1.6 |  | 3.1 | 1.6 | 5 |  |  |
| CCNCC1CCN(c2c(F)cc3c(=O)c(C(=O)O)cn(C4CC4)c3c2[N+](=O)[O-])C1.Cl (configuration not stated) | 0.4 | 0.4 | 1.6 | 0.8 | 6.3 | 0.2 | 0.1 |  | 0.1 | 0.4 |  | 0.4 | 0.4 |  |  |  |
| CC(C)NCC1CCN(c2cc3c(cc2F)c(=O)c(C(=O)O)cn3C2CC2)C1.Cl (configuration not stated) | 0.05 | 0.1 | 0.8 | 0.2 | 3.1 | 0.05 | 0.025 | 25 | 0.025 | 0.1 | 4 | 0.1 | 0.2 |  |  |  |
| CN(C)CC1CCN(c2c(F)cc3c(=O)c(C(=O)O)cn(C4CC4)c3c2N)C1.Cl (configuration not stated) | 0.4 | 0.4 | 0.8 | 0.8 | 3.1 | 0.4 | 0.1 | 9 | 0.4 | 0.4 | 4 | 0.2 | 0.2 | 5 | 81 | 100 |
| Cl.NC1CCN(c2c(F)cc3c(=O)c(C(=O)O)cn(C4CC4)c3c2[N+](=O)[O-])C1 (configuration not stated) | 0.4 | 0.2 | 0.8 | 0.4 | 1.6 | 1.6 | 0.2 | 30 | 1.6 | 1.6 | 9 | 0.2 | 0.8 |  |  |  |
| O=C(O)c1cn(C2CC2)c2nc(N3CCNCC3)c(F)cc2c1=O | 0.05 (≈ 0.15 µM) | 0.05 (≈ 0.15 µM) | 0.2 (≈ 0.602 µM) | 0.1 (≈ 0.301 µM) | 0.2 (≈ 0.602 µM) | 1.6 (≈ 4.81 µM) | 0.4 (≈ 1.2 µM) | 0.7 | 1.6 (≈ 4.81 µM) | 1.6 (≈ 4.81 µM) | 0.4 | 0.1 (≈ 0.301 µM) | 1.6 (≈ 4.81 µM) | 1 | 6 | 14 |
